Assay results as given in ChEMBL document CHEMBL1147015, “Design and synthesis of selective, high-affinity inhibitors of human cytochrome P450 2J2” (Bioorg Med Chem Lett, 2006).

How the values were obtained:
Cytochrome P450 2J2 = molecular target: T1, Cytochrome P450 2J2 (Homo sapiens, UniProt P51589); experiment: Inhibition of human recombinant CYP2J2 expressed in baculovirus-infected Sf9 insect cells
T1 sequence (P51589 whole entry): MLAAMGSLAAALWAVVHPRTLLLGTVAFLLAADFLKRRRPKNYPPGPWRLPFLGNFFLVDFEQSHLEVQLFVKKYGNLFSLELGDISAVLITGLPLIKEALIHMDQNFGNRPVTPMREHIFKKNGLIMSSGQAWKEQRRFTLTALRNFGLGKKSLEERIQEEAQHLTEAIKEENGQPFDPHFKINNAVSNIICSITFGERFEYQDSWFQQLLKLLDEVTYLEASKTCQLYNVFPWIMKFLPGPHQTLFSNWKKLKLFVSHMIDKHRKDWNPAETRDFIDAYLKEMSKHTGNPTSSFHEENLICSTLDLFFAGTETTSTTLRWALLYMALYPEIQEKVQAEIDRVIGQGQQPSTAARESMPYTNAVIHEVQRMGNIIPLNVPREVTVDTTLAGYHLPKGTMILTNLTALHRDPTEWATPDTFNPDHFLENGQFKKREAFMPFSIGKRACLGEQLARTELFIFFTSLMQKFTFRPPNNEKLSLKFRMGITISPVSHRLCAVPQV
How it was run: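 Ebastine hydroxylation used as the read-out. Ebastine (0.5 μM) plus inhibitor incubated at 37 °C for 2 or 4 min with Sf9 microsomes (1 nM CYP2J2) in 0.1 M phosphate buffer pH 7.4, 0.1 mM EDTA and NADPH-generating system. Stopped with cold CH3CN/CH3COOH (10:1); protein spun out; supernatant analysed by HPLC on C18. IC50 determined.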

Cytochrome P450 3A4 = Cytochrome P450 3A4 (Homo sapiens, UniProt P08684); experiment: Inhibition of human recombinant CYP3A4; assay type: ADME
Sequence of Cytochrome P450 3A4 (P08684 whole entry): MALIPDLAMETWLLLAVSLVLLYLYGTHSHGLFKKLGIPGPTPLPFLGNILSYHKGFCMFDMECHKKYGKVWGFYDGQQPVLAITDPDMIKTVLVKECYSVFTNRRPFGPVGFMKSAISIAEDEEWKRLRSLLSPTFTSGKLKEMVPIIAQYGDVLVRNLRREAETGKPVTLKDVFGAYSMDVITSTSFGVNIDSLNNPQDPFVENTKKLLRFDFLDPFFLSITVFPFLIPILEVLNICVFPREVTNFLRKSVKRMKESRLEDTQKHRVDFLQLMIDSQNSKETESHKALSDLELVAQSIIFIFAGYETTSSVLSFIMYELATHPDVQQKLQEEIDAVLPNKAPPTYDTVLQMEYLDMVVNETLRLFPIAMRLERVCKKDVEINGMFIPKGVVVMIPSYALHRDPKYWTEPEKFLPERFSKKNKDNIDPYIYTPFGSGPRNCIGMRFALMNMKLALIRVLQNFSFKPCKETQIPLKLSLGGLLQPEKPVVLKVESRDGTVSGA

Cytochrome P450 2C9 = Cytochrome P450 2C9 (Homo sapiens, UniProt P11712); experiment: Inhibition of human recombinant CYP2C9; assay type: ADME
Sequence of Cytochrome P450 2C9 (P11712 whole entry): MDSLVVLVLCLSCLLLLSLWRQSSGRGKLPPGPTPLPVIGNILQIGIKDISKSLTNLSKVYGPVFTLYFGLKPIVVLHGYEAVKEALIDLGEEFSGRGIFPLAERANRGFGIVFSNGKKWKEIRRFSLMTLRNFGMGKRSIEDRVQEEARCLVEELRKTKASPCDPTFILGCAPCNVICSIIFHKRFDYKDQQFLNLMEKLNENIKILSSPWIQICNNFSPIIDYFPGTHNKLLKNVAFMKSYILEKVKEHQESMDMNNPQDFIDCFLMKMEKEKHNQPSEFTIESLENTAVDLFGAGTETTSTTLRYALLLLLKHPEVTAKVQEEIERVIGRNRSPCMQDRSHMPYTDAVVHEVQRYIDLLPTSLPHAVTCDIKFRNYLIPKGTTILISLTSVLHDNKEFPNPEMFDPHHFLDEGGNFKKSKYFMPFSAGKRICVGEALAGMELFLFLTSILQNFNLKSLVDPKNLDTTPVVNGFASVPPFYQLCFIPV

Cytochrome P450 2C8 = molecular target: T2, Cytochrome P450 2C8 (Homo sapiens, UniProt P10632); experiment: Inhibition of human recombinant CYP2C8; assay type: ADME
T2 sequence (P10632 whole entry): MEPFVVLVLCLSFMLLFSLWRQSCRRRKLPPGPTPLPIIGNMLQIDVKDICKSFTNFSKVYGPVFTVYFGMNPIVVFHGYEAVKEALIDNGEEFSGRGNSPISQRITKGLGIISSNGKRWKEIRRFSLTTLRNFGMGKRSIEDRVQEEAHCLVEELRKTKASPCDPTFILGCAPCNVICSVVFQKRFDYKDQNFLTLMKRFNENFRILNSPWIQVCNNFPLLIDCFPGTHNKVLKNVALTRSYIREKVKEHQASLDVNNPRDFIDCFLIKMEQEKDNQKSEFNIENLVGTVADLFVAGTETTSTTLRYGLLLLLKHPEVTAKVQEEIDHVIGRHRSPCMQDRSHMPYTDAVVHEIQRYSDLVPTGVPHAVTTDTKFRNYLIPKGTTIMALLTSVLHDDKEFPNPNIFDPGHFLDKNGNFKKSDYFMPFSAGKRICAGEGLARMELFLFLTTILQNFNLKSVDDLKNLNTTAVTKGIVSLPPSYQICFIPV

Cytochrome P450 2B6 = molecular target: T3, Cytochrome P450 2B6 (Homo sapiens, UniProt P20813); experiment: Inhibition of human recombinant CYP2B6; assay type: ADME
T3 sequence (P20813 whole entry): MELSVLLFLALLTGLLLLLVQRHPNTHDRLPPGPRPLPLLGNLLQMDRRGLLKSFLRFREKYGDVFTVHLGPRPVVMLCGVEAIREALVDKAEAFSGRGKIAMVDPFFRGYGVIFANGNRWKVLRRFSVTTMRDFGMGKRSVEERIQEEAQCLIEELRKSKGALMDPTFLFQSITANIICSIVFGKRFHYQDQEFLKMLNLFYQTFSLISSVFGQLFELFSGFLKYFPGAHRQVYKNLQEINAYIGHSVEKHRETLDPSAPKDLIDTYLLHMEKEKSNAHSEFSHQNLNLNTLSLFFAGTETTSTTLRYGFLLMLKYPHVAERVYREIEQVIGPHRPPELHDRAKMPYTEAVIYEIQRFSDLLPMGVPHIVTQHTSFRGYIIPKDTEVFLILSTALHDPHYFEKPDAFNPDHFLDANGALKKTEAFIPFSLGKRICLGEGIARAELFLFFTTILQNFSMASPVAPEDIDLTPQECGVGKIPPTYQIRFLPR

## O=C(CCCN1CCC(C(O)(c2ccccc2)c2ccccc2)CC1)c1ccc(CCCO)cc1
Cytochrome P450 2J2
  IC50: 1.9 µM

## O=C(CCCN1CCC(C(O)(c2ccccc2)c2ccccc2)CC1)c1ccc(Br)cc1
Cytochrome P450 2J2
  IC50: 4.2 µM

## O=C(CCCN1CCC(C(O)(c2ccccc2)c2ccccc2)CC1)c1ccc(CC(F)F)cc1
Cytochrome P450 2J2
  IC50: 2.2 µM

## Cc1ccc(C(=O)CCCN2CCC(C(O)(c3ccccc3)c3ccccc3)CC2)cc1
Cytochrome P450 2J2
  IC50: 0.7 µM

## O=C(CCCN1CCC(C(O)(c2ccccc2)c2ccccc2)CC1)c1ccc(CCO)cc1
Cytochrome P450 2J2
  IC50: 1.3 µM

## C=CCc1ccc(C(=O)CCCN2CCC(C(O)(c3ccccc3)c3ccccc3)CC2)cc1
Cytochrome P450 3A4
  IC50: 5.5 µM
Cytochrome P450 2C9
  IC50: 21 µM
Cytochrome P450 2J2
  IC50: 0.4 µM
Cytochrome P450 2C8
  IC50: > 100 µM
Cytochrome P450 2B6
  IC50: 21 µM

## CCCCc1ccc(C(=O)CCCN2CCC(C(O)(c3ccccc3)c3ccccc3)CC2)cc1
Cytochrome P450 2J2
  IC50: 0.7 µM

## CCc1ccc(C(=O)CCCN2CCC(C(O)(c3ccccc3)c3ccccc3)CC2)cc1
Cytochrome P450 2J2
  IC50: 0.6 µM

## CCCc1ccc(C(=O)CCCN2CCC(C(O)(c3ccccc3)c3ccccc3)CC2)cc1
Cytochrome P450 3A4
  IC50: 7.9 µM
Cytochrome P450 2C9
  IC50: 26 µM
Cytochrome P450 2J2
  IC50: 0.4 µM
  Ki: 0.16 µM
Cytochrome P450 2C8
  IC50: > 100 µM
Cytochrome P450 2B6
  IC50: 28 µM

## CC(=O)OCCCc1ccc(C(=O)CCCN2CCC(C(O)(c3ccccc3)c3ccccc3)CC2)cc1
Cytochrome P450 2J2
  IC50: 2.5 µM

## O=C(CCCN1CCC(C(O)(c2ccccc2)c2ccccc2)CC1)c1ccc2c(c1)OCO2
Cytochrome P450 2J2
  IC50: 6.7 µM

## COc1ccc(C(=O)CCCN2CCC(C(O)(c3ccccc3)c3ccccc3)CC2)cc1
Cytochrome P450 2J2
  IC50: 7.6 µM

## CC(C)(C)c1ccc(C(=O)CCCN2CCC(C(O)(c3ccccc3)c3ccccc3)CC2)cc1 [TERFENADONE]
Cytochrome P450 2J2
  IC50: 0.7 µM
